Measured values from ChEMBL document CHEMBL1144984, “Synthesis and antibacterial activity of pyrroloaryl-substituted oxazolidinones” (2003).
Values after ≈ are worked out from the molar mass of the structure shown.

Key:
Format in all cases: functional
Enterococcus faecium = experiment: Minimum inhibitory concentration against vancomycin resistant Enterococcus faecium OC 3312
Outline: (§1)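 Broth microdilution per NCCLS methods; MIC read as the lowest compound concentration inhibiting visible growth. Linezolid run as standard. Strains from a four-strain Gram-positive screening panel: S. aureus OC 2878 is methicillin-resistant, E. faecium OC 3312 is vancomycin-resistant.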

Staphylococcus aureus [1] = experiment: Minimum inhibitory concentration against Staphylococcus aureus broth
Outline: (§2)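 Broth microdilution MIC run by National Committee for Clinical Laboratory Standards methods, with linezolid as standard. MIC is the lowest compound concentration inhibiting visible growth.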

Staphylococcus aureus [2] = experiment: Minimum inhibitory concentration against methicillin resistant Staphylococcus aureus OC 2878; outline: as §1
Enterococcus faecalis = experiment: Minimum inhibitory concentration against Enterococcus faecalis ATTCC 29212; outline: as §2
Staphylococcus aureus [3] = experiment: Minimum inhibitory concentration against Staphylococcus aureus OC 4172 in precense of 50% mouse serum
Outline: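 Broth microdilution MIC against S. aureus OC 4172 (Smith, methicillin-susceptible) with 50% mouse serum in the medium, to gauge protein binding or serum inactivation. Run by NCCLS methods with linezolid as standard. MIC is the lowest concentration inhibiting visible growth.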

Mus musculus [4] = experiment: Effective dose of compound after oral administration in murine model infected with Staphylococcus aureus OC4172 (Smith) was determined
Outline: (§3)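 Murine model of lethal systemic infection, with compound given orally. ED50 is the dose protecting 50% of mice from death, expressed in mg/kg/day.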

Mus musculus [5] = experiment: Effective dose of compound after oral administration in mice with Staphylococcus aureus OC4172 (Smith) was determined; outline: as §3

CC(=O)NC[C@H]1CN(c2ccc(N3Cc4ccncc4C3)c(F)c2)C(=O)O1
MIC (Enterococcus faecium): 1 µg/mL (≈ 2.7 µM)
MIC (Staphylococcus aureus [1]): 1 µg/mL (≈ 2.7 µM)
MIC (Staphylococcus aureus [2]): 0.5 µg/mL (≈ 1.35 µM)
MIC (Enterococcus faecalis): 1 µg/mL (≈ 2.7 µM)
MIC (Staphylococcus aureus [3]): 1 µg/mL (≈ 2.7 µM)

CCN(Cc1cccnc1)c1ccc(N2C[C@H](CNC(C)=O)OC2=O)cc1F
MIC (Enterococcus faecium): 16 µg/mL (≈ 41.4 µM)
MIC (Staphylococcus aureus [1]): 16 µg/mL (≈ 41.4 µM)
MIC (Staphylococcus aureus [2]): 8 µg/mL (≈ 20.7 µM)
MIC (Enterococcus faecalis): 16 µg/mL (≈ 41.4 µM)
MIC (Staphylococcus aureus [3]): 32 µg/mL (≈ 82.8 µM)

CC(=O)NC[C@H]1CN(c2ccc(N3Cc4cccnc4C3=O)c(F)c2)C(=O)O1
MIC (Enterococcus faecium): 8 µg/mL (≈ 20.8 µM)
MIC (Staphylococcus aureus [1]): 8 µg/mL (≈ 20.8 µM)
MIC (Staphylococcus aureus [2]): 8 µg/mL (≈ 20.8 µM)
MIC (Enterococcus faecalis): 32 µg/mL (≈ 83.3 µM)
MIC (Staphylococcus aureus [3]): 8 µg/mL (≈ 20.8 µM)

CCN(Cc1ccccn1)c1ccc(N2C[C@H](CNC(C)=O)OC2=O)cc1F
MIC (Enterococcus faecium): > 128 µg/mL
MIC (Staphylococcus aureus [1]): > 128 µg/mL
MIC (Enterococcus faecalis): > 128 µg/mL
MIC (Staphylococcus aureus [3]): > 128 µg/mL

CC(=O)NC[C@H]1CN(c2ccc(N3C(=O)c4ccccc4C3=O)c(F)c2)C(=O)O1
MIC (Enterococcus faecium): 32 µg/mL (≈ 80.5 µM)
MIC (Staphylococcus aureus [1]): 32 µg/mL (≈ 80.5 µM)
MIC (Staphylococcus aureus [2]): 16 µg/mL (≈ 40.3 µM)
MIC (Enterococcus faecalis): 64 µg/mL (≈ 161 µM)
MIC (Staphylococcus aureus [3]): 128 µg/mL (≈ 322 µM)

CC(=O)NC[C@H]1CN(c2ccc(-n3cc4cncnc4c3)c(F)c2)C(=O)O1
MIC (Enterococcus faecium): 0.5 µg/mL (≈ 1.35 µM)
MIC (Staphylococcus aureus [1]): 1 µg/mL (≈ 2.71 µM)
MIC (Staphylococcus aureus [2]): 1 µg/mL (≈ 2.71 µM)
MIC (Enterococcus faecalis): 1 µg/mL (≈ 2.71 µM)
MIC (Staphylococcus aureus [3]): 2 µg/mL (≈ 5.41 µM)

CC(=O)NC[C@H]1CN(c2ccc(N3Cc4ncccc4C3=O)c(F)c2)C(=O)O1
MIC (Enterococcus faecium): 8 µg/mL (≈ 20.8 µM)
MIC (Staphylococcus aureus [1]): 16 µg/mL (≈ 41.6 µM)
MIC (Staphylococcus aureus [2]): 4 µg/mL (≈ 10.4 µM)
MIC (Enterococcus faecalis): 16 µg/mL (≈ 41.6 µM)
MIC (Staphylococcus aureus [3]): 8 µg/mL (≈ 20.8 µM)

CC(=O)NC[C@H]1CN(c2ccc(N3Cc4cncnc4C3)c(F)c2)C(=O)O1
MIC (Enterococcus faecium): 1 µg/mL (≈ 2.69 µM)
MIC (Staphylococcus aureus [1]): 1 µg/mL (≈ 2.69 µM)
MIC (Staphylococcus aureus [2]): 1 µg/mL (≈ 2.69 µM)
MIC (Enterococcus faecalis): 2 µg/mL (≈ 5.39 µM)
MIC (Staphylococcus aureus [3]): 2 µg/mL (≈ 5.39 µM)

CC(=O)NC[C@H]1CN(c2ccc(N3CCOCC3)c(F)c2)C(=O)O1 [LINEZOLID]
MIC (Enterococcus faecium): 2 µg/mL (≈ 5.93 µM)
MIC (Staphylococcus aureus [2]): 1 µg/mL (≈ 2.96 µM)
ED50 (Mus musculus [4]): 8 mg/kg/day

CC(=O)NC[C@H]1CN(c2ccc(N3C(=O)c4ccncc4C3=O)c(F)c2)C(=O)O1
MIC (Enterococcus faecium): > 128 µg/mL
MIC (Staphylococcus aureus [1]): > 128 µg/mL
MIC (Enterococcus faecalis): > 128 µg/mL
MIC (Staphylococcus aureus [3]): > 128 µg/mL

CC(=O)NC[C@H]1CN(c2ccc(-n3cc4cccnc4c3)c(F)c2)C(=O)O1
MIC (Enterococcus faecium): 1 µg/mL (≈ 2.71 µM)
MIC (Staphylococcus aureus [1]): 1 µg/mL (≈ 2.71 µM)
MIC (Staphylococcus aureus [2]): 0.5 µg/mL (≈ 1.36 µM)
MIC (Enterococcus faecalis): 1 µg/mL (≈ 2.71 µM)
MIC (Staphylococcus aureus [3]): 2 µg/mL (≈ 5.43 µM)

CC(=O)NC[C@H]1CN(c2ccc(-n3cc4ccncc4c3)c(F)c2)C(=O)O1
MIC (Enterococcus faecium): 0.5 µg/mL (≈ 1.36 µM)
MIC (Staphylococcus aureus [1]): 0.5 µg/mL (≈ 1.36 µM)
MIC (Staphylococcus aureus [2]): 0.5 µg/mL (≈ 1.36 µM)
MIC (Enterococcus faecalis): 1 µg/mL (≈ 2.71 µM)
MIC (Staphylococcus aureus [3]): 1 µg/mL (≈ 2.71 µM)

CC(=O)NC[C@H]1CN(c2ccc(N3Cc4cccnc4C3)c(F)c2)C(=O)O1
MIC (Enterococcus faecium): 0.5 µg/mL (≈ 1.35 µM)
MIC (Staphylococcus aureus [1]): 0.5 µg/mL (≈ 1.35 µM)
MIC (Staphylococcus aureus [2]): 0.25 µg/mL (≈ 0.675 µM)
MIC (Enterococcus faecalis): 0.5 µg/mL (≈ 1.35 µM)
MIC (Staphylococcus aureus [3]): 1 µg/mL (≈ 2.7 µM)

CC(=O)NC[C@H]1CN(c2ccc(N3Cc4ccccc4C3)c(F)c2)C(=O)O1
MIC (Enterococcus faecium): 4 µg/mL (≈ 10.8 µM)
MIC (Staphylococcus aureus [1]): 4 µg/mL (≈ 10.8 µM)
MIC (Staphylococcus aureus [2]): 1 µg/mL (≈ 2.71 µM)
MIC (Enterococcus faecalis): 4 µg/mL (≈ 10.8 µM)
MIC (Staphylococcus aureus [3]): 16 µg/mL (≈ 43.3 µM)
ED50 (Mus musculus [5]): > 80 mg/kg/day

CC(=O)NC[C@H]1CN(c2ccc(N3Cc4ccccc4C3=O)c(F)c2)C(=O)O1
MIC (Enterococcus faecium): 8 µg/mL (≈ 20.9 µM)
MIC (Staphylococcus aureus [1]): 4 µg/mL (≈ 10.4 µM)
MIC (Staphylococcus aureus [2]): 4 µg/mL (≈ 10.4 µM)
MIC (Enterococcus faecalis): 8 µg/mL (≈ 20.9 µM)
MIC (Staphylococcus aureus [3]): 16 µg/mL (≈ 41.7 µM)

CC(=O)NC[C@H]1CN(c2ccc(N3C(=O)c4cccnc4C3=O)c(F)c2)C(=O)O1
MIC (Enterococcus faecium): > 128 µg/mL
MIC (Staphylococcus aureus [1]): > 128 µg/mL
MIC (Enterococcus faecalis): > 128 µg/mL
MIC (Staphylococcus aureus [3]): > 128 µg/mL
